Consider 16 compounds from ChEMBL document CHEMBL4028855, “New Mandelalides Expand a Macrolide Series of Mitochondrial Inhibitors” (J Med Chem, 2017).

Calls of active or inactive are those of the source. No cut-off for these calls is given here.

The test system of data set [1] is HeLa. The experiment in a line: Cytotoxicity against human HeLa cells assessed as reduction in cell viability measured after 48 hrs by MTT assay.
The species named for data set [2] is Homo sapiens. The experiment in a line: Inhibition of mitochondrial ATP synthase activity in human NCI-H292 cells assessed as decrease in basal oxygen consumption rate at 1 uM at 32 mins followed by addition of FCCP at 87 mins and rotenon /Antimycin A at 135 mins by real-time metabolic flux analysis. The format is cell-based.
The test system of data set [3] is HEK-293T. The experiment in a line: Cytotoxicity against HEK293T cells assessed as decrease in cell viability measured after 48 hrs by MTT assay. The format is cell-based. Particulars: human. In a few lines:
(§1)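 Cells grown at 37 °C, 5% CO2 and seeded 16−18 h before treatment. Exposed to increasing concentrations or vehicle (0.1% DMSO) for 48 h. Viability read by MTT, with vehicle-treated cells set as 100%. Mean ± SE, n = 3 wells, at least three independent comparisons. EC50 obtained by nonlinear regression fit to a logistic equation.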
For orientation: Formazan colour is commonly taken as a measure of viable cells.

Data set [4] relates to HeLa. The experiment in a line: Induction of apoptosis in human HeLa cells assessed as caspase-3/7 activation at 1 to 300 nM incubated for 24 hrs measured by luminescence-based Caspase-Glo assay.
For data set [5], the system named is HeLa. The experiment in a line: Cytotoxicity against human HeLa cells assessed as reduction in cell viability at 0.03 to 300 nM after 72 hrs in presence of 2-deoyxglucose by MTT assay. Type of data set: functional, cell-based.
The test system of data set [6] is HeLa. The experiment in a line: Cytotoxicity against human HeLa cells at 2000 cells per well assessed as decrease in cell viability at 100 to 1000 nM after 48 hrs by MTT assay relative to control. The format is functional.
Data set [7] is described as follows: (§2) Inhibition of bovine heart mitochondrial ATP synthase activity assessed as decrease in ATP-dependent NADH oxidation measured every 30 secs for 30 mins by colorimetric assay relative to control. On the set-up: species or system Bos taurus.
For data set [8], the species on record is Bos taurus. Described as §2.
The test system of data set [9] is HeLa. The data set can be described thus: Cytotoxicity against human HeLa cells at 10000 cells per well assessed as cell viability at 100 to 1000 nM after 48 hrs by MTT assay relative to control. Type of data set: functional.
Data set [10] has as its system HeLa. The experiment in a line: Cytotoxicity against human HeLa cells at 6000 cells per well assessed as cell viability at 100 to 1000 nM after 48 hrs by MTT assay relative to control. The format is functional.
The test system of data set [11] is NCI-H460. The experiment in a line: Cytotoxicity against human NCI-H460 cells assessed as reduction in cell viability measured after 72 hrs by MTT assay. Particulars: NCI-H460, 72 h.
Data set [12] is described as follows: Safety index, ratio of compound EC50 to Oligomycin A EC50 for cytotoxicity against HEK293T cells. Type of data set: cell-based, HEK-293T. Particulars: human, read-out: Ratio EC50. In outline:
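HEK 293T cells were grown in DMEM with 10% FBS, 2 mM L-glutamine and 1% penicillin/streptomycin at 37 °C and 5% CO2. They were seeded at two starting densities 16−18 h before treatment with increasing concentrations of test compound or oligomycin A (final DMSO ≤0.1%). Viability was read by MTT relative to vehicle (100%), with EC50s fit by nonlinear logistic regression and compared as a ratio.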

Data set [13] relates to HeLa. The data set can be described thus: Cytotoxicity against human HeLa cells at 6000 cells per well assessed as decrease in cell viability up to 1 uM after 48 hrs by MTT assay. Type of data set: functional, cell-based.
For data set [14], the system named is HeLa. The experiment in a line: Cytotoxicity against human HeLa cells at 10000 cells per well assessed as decrease in cell viability up to 1 uM after 48 hrs by MTT assay. Type of data set: functional, cell-based.
Data set [15] has as its system HeLa. The data set can be described thus: Cytotoxicity against human HeLa cells at 2000 cells per well assessed as decrease in cell viability at 0.25 to 1 uM after 48 hrs by MTT assay relative to control. The format is functional.
The test system of data set [16] is HeLa. The data set can be described thus: Cytotoxicity against human HeLa cells assessed as reduction in cell viability at […] after 72 hrs by MTT assay. Type of data set: functional, cell-based.
Data set [17] has as its system HeLa. The experiment in a line: Cytotoxicity against human HeLa cells assessed as reduction in cell viability up to 1000 nM measured after 48 hrs by MTT assay. The format is functional, cell-based. In outline:
as §1

Data set [18] relates to NCI-H460. The data set can be described thus: Cytotoxicity against human NCI-H460 cells assessed as reduction in cell viability measured after 48 hrs by MTT assay. Type of data set: functional, cell-based. The settings on record: NCI-H460, 48 h. In outline: as §1
Data set [19] is filed under the species Homo sapiens. The experiment in a line: Inhibition of mitochondrial ATP synthase activity in human NCI-H292 cells assessed as decrease in oxygen consumption rate at 1 uM at 32 mins followed by addition of 1 uM FCCP at 87 mins and 0.5 uM rotenon /Antimycin A at 135 mins measured by real-time metabolic flux analysis. Type of data set: cell-based.
Data set [20] is filed under the species Bos taurus. The experiment in a line: Inhibition of bovine heart mitochondrial ATP synthase activity assessed as decrease in ATP-dependent NADH oxidation at 12.5 uM measured every 30 secs for 30 mins by colorimetric assay relative to control.
The species entered for data set [21] is Homo sapiens. The data set can be described thus: Inhibition of mitochondrial ATP synthase activity in human NCI-H292 cells assessed as decrease in oxygen consumption rate at 1 uM at 87 mins followed by addition of rotenon /Antimycin A at 135 mins measured by real-time metabolic flux analysis. The format is cell-based.
Data set [22] is filed under the species Homo sapiens. The data set can be described thus: Inhibition of mitochondrial ATP synthase activity in human NCI-H292 cells assessed as decrease in oxygen consumption rate at 1 uM at 135 mins after FCCP treatment at 87 mins by real-time metabolic flux analysis. The format is cell-based.
Data set [23] is filed under the species Bos taurus. The data set can be described thus: Inhibition of bovine heart mitochondrial ATP synthase activity assessed as decrease in ATP-dependent NADH oxidation at 1 uM measured every 30 secs for 30 mins by colorimetric assay relative to control.

As usually defined, the EC50 is the concentration giving half of the maximal effect. One may read the IC50 as the concentration that inhibits the measured activity by half.

On to `CO[C@H]1[C@H](O[C@@H]2C[C@@H]3C/C=C/C(=O)O[C@H](CO)C[C@H](O)[C@@H]4C[C@H](C)[C@H](C/C=C\C=C\[C@H](C)C[C@H](C2)O3)O4)O[C@@H](C)[C@H](O)[C@H]1O`, for which the EC50 in [1] stood at 9.9 nM; in data set [11] it was 11 nM. Besides, the inhibition entry in data set [2] was “Active”. The Activity entry in data set [3] is “Dose-dependent effect”; in data set [6], 25%; in data set [9] it was 85%; in data set [10] it was 85%. Besides, the result in [4] and in data set [5] was Active. Further, the half-maximal inhibitory concentration (IC50) in [7] was 2.2 nM. In addition, in data set [8], the inhibition entry was “Dose-dependent effect”. In addition, in data set [12], the selectivity ratio was in the range of 13 to 30.

In the case of `OC[C@H]1OC(O)C[C@@H](O)[C@@H]1O` (some centres undefined), the result in [13] and in data set [14] was inactive. In [15], the Activity is on record as 50%. Moreover, the result in data set [16] was Active.

Turning to `COC(=O)/C=C/C[C@H]1C[C@@H](O[C@@H]2O[C@@H](C)[C@H](O)[C@@H](O)[C@H]2OC)C[C@@H](C[C@@H](C)/C=C/C=C\C[C@@H]2O[C@H]([C@@H](O)C[C@H](O)CO)C[C@@H]2C)O1`, in data set [17], the result was inactive.

Consider `CCCC(=O)O[C@H]1[C@@H](OC)[C@H](O[C@@H]2C[C@@H]3C[C@H](OC(C)=O)[C@@]4(O)C[C@H](C[C@H](OC(C)=O)[C@@H]5C[C@H](C)[C@H](C/C=C\C=C\[C@H](C)C[C@H](C2)O3)O5)OC4=O)O[C@@H](C)[C@H]1OC(=O)CCC`, for which the EC50 is above 3000 nM in data set [1] and 2400 nM in data set [18].

As to `CCCCCC(=O)O[C@H]1C[C@H]2C[C@@H](O)C[C@@H](C[C@@H](C)/C=C/C=C\C[C@@H]3O[C@@H](C[C@@H]3C)[C@@H](O)C[C@@H]3OC(=O)[C@]1(O)[C@@H]3OC(=O)CCC)O2`, the results for the EC50 in [1] and in data set [18] were 330 nM and 2600 nM, respectively.

Take `CCCC(=O)O[C@H]1[C@@H](OC)[C@H](O[C@@H]2C[C@@H]3C[C@H](O)[C@]4(O)C(=O)O[C@@H](C[C@H](O)[C@@H]5C[C@H](C)[C@H](C/C=C\C=C\[C@H](C)C[C@H](C2)O3)O5)[C@H]4O)O[C@@H](C)[C@H]1OC(=O)CCC`: the EC50 was 1900 nM in data set [1] and 2000 nM in [18].

Consider `CCCC(=O)O[C@H]1[C@@H](OC)[C@H](O[C@@H]2C[C@@H]3C[C@H](OC(=O)CCC)[C@@]4(O)C[C@H](C[C@H](OC(C)=O)[C@@H]5C[C@H](C)[C@H](C/C=C\C=C\[C@H](C)C[C@H](C2)O3)O5)OC4=O)O[C@@H](C)[C@H]1OC(=O)CCC`, for which the EC50 in data set [1] is above 3000 nM; in data set [18], 790 nM.

For `CCCCCCCC(=O)OC[C@@H]1C[C@H](O)[C@@H]2C[C@H](C)[C@H](C/C=C\C=C\[C@H](C)C[C@@H]3C[C@H](O[C@@H]4O[C@@H](C)[C@H](O)[C@@H](O)[C@H]4OC)C[C@H](C/C=C/C(=O)O1)O3)O2`, the EC50 in data set [1] worked out at 2.8 nM; in data set [18], 9.8 nM.

On to `CCCC(=O)O[C@H]1C[C@H]2C[C@@H](O)C[C@@H](C[C@@H](C)/C=C/C=C\C[C@@H]3O[C@@H](C[C@@H]3C)[C@@H](O)C[C@@H]3OC(=O)[C@]1(O)[C@@H]3O)O2`, for which the EC50 in data set [1] and in data set [18] was above 3000 nM each time. Also, the inhibition result in data set [2] is “inactive”. Besides, the IC50 in [7] is 3400 nM.

As for `CC[C@@H]1/C=C/C=C/C[C@H](C)[C@@H](O)[C@](C)(O)C(=O)[C@@H](C)[C@H](O)[C@@H](C)C(=O)[C@H](C)[C@@H](O)[C@H](C)/C=C/C(=O)O[C@H]2[C@@H](C)[C@@H](CC1)O[C@@]1(CC[C@@H](C)[C@@H](C[C@H](C)O)O1)[C@@H]2C`, the inhibition entry in data set [19], in data set [2] and in data set [20] was “Active” in each case.

With `CCCC(=O)O[C@H]1C[C@H]2C[C@@H](O[C@@H]3O[C@@H](C)[C@@H](O)[C@@H](O)[C@H]3OC)C[C@@H](C[C@@H](C)/C=C/C=C\C[C@@H]3O[C@@H](C[C@@H]3C)[C@@H](O)C[C@H]3C[C@@]1(O)C(=O)O3)O2`, the EC50 was found to be 16 nM in data set [1] and 44 nM in data set [18]. In addition, the inhibition entry in [19], in [2], in data set [21] and in data set [22] was “Active” throughout.

In the case of `CCCC(=O)O[C@H]1C[C@H]2C[C@@H](O)C[C@@H](C[C@@H](C)/C=C/C=C\C[C@@H]3O[C@@H](C[C@@H]3C)[C@@H](O)C[C@@H]3OC(=O)[C@]1(O)[C@@H]3OC(=O)CCC)O2`, the EC50 in data set [1] was determined as 660 nM; in [18] it was 1700 nM.

`CCCC(=O)O[C@H]1[C@@H](OC)[C@H](O[C@@H]2C[C@@H]3C[C@H](OC(=O)CCC)[C@@]4(O)C[C@H](C[C@H](O)[C@@H]5C[C@H](C)[C@H](C/C=C\C=C\[C@H](C)C[C@H](C2)O3)O5)OC4=O)O[C@@H](C)[C@H]1OC(=O)CCC`: the EC50 in data set [1] was determined as 2000 nM; in data set [18], 910 nM.

Take `CCCC(=O)O[C@H]1[C@@H](OC)[C@H](O[C@@H]2C[C@@H]3C[C@H](OC(=O)CCC)[C@]4(O)C(=O)O[C@@H](C[C@H](O)[C@@H]5C[C@H](C)[C@H](C/C=C\C=C\[C@H](C)C[C@H](C2)O3)O5)[C@H]4O)O[C@@H](C)[C@H]1OC(=O)CCC`: the EC50 in [1] and in data set [18] was above 3000 nM each time.

With `CCCC(=O)OC1C(=O)C(OC)C(O[C@@H]2C[C@@H]3C[C@H](OC(=O)CCC)[C@]4(O)C(=O)O[C@@H](C[C@H](O)[C@@H]5C[C@H](C)[C@H](C/C=C\C=C\[C@H](C)C[C@H](C2)O3)O5)[C@H]4O)OC1C` (some centres undefined), the 50% effective concentration (EC50) in data set [1] was found to be 50 nM; in data set [18], 270 nM.

In the case of `COC[C@@H](C[C@H]1O[C@@](O)([C@H](O)[C@@H]2C[C@H](OC)[C@@H](O)CC/C=C(C)/C=C/[C@@H](O[C@@H]3O[C@@H](C)[C@H](OC)[C@@H](O)[C@@H]3O)[C@H](C)/C=C(C)/C=C(C)/C=C(\C)C(=O)O2)[C@H](C)[C@@H](O)[C@H]1C)O[C@H]1C[C@](C)(O)[C@@H](O[C@H]2C[C@@H](OC)[C@H](O)[C@@H](C)O2)[C@H](C)O1`, in data set [23], the inhibition entry was “Active”.
